Experimental data from ChEMBL document CHEMBL5705904 (N Engl J Med, 2016).

Key:
[1] = Drug exposure in human administered for 6 hrs by LC-MS/MS analysis; assay type: ADME; details: po, dose 100-400 mg
[2] = Tmax in human at 175 mg, po administered for 8 days by LC-MS/MS analysis; assay type: ADME, organism-based; details: in vivo, time 8 day
Method in brief: (§1)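 Patient plasma sampled on cycle 1 day 8 at predose and 0.25, 0.5, 0.75, 1, 2, 4 and 6 h post-dose, in lithium heparin. […] Tmax read directly from each individual's data; summarized descriptively.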

[3] = target: Tyrosine-protein kinase HCK (Homo sapiens, UniProt P08631); test: Inhibition of recombinant HCK (unknown origin) preincubated for 1 hr in presence of ATP by Z-Lyte assay
Tyrosine-protein kinase HCK, sequence (P08631 whole entry): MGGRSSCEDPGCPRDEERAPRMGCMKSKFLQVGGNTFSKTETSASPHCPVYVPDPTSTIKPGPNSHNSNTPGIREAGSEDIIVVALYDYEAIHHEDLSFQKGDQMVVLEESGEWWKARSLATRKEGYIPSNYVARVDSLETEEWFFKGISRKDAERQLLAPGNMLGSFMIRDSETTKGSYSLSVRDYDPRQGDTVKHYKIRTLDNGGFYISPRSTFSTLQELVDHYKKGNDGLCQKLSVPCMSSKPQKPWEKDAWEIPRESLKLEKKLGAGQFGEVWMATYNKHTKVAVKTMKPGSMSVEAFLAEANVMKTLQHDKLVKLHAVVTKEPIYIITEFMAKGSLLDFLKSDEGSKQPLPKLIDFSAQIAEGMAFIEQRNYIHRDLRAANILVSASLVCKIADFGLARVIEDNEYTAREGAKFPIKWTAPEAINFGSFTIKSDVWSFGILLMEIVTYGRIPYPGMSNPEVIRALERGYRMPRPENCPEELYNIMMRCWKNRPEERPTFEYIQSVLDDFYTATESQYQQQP
Method in brief: (§2)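 Recombinant kinase activity was measured by Z'-LYTE with ATP at each enzyme's Km. Inhibitor came from a 10 mM DMSO stock and was tested at 10 concentrations. Compound was preincubated with kinase for 1 h before ATP addition started the reaction, for about 2 h total compound-kinase exposure. IC50 is from 2–3 independent experiments.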

[4] = Half life in human at 175 mg, po administered for 8 days by LC-MS/MS analysis; assay type: ADME, organism-based; details: in vivo, time 8 day
Method in brief: (§3)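 Steady-state plasma sampling on cycle 1 day 8 in patients, predose and 0.25, 0.5, 0.75, 1, 2, 4 and 6 h post-dose, into lithium heparin. Plasma was stored at -80°C. Drug was quantified by validated LC-MS/MS against a stable labeled internal standard, using only values at or above LLOQ and nominal sampling times.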

[5] = target: Tyrosine-protein kinase Lyn (Homo sapiens, UniProt P07948); test: Inhibition of recombinant LYN (unknown origin) preincubated for 1 hr in presence of ATP by Z-Lyte assay; method in brief: as §2
Tyrosine-protein kinase Lyn, sequence (P07948 whole entry): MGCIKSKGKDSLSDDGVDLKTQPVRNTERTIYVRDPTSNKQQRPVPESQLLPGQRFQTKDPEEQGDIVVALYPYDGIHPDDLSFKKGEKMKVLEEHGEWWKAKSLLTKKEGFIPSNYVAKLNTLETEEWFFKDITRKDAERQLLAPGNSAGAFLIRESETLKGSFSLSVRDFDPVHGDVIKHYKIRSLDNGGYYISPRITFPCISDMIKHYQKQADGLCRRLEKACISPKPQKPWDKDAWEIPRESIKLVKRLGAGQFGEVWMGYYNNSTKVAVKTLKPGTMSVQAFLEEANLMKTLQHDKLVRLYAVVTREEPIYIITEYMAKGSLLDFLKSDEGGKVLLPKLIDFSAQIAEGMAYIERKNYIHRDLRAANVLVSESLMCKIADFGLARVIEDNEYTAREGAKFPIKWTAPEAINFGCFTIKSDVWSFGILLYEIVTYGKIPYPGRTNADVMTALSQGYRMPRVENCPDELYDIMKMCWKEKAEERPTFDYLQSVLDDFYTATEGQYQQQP

[6] = Apparent volume of distribution during terminal phase in human at 100 mg, po BID administered for 8 days by LC-MS/MS analysis; assay type: ADME, organism-based; details: in vivo, time 8 day, read-out: Vz/F; method in brief: as §3
[7] = target: Tyrosine-protein kinase Yes (Homo sapiens, UniProt P07947); test: Inhibition of recombinant YES1 (unknown origin) […] by Z-Lyte assay
Tyrosine-protein kinase Yes, sequence (P07947 whole entry): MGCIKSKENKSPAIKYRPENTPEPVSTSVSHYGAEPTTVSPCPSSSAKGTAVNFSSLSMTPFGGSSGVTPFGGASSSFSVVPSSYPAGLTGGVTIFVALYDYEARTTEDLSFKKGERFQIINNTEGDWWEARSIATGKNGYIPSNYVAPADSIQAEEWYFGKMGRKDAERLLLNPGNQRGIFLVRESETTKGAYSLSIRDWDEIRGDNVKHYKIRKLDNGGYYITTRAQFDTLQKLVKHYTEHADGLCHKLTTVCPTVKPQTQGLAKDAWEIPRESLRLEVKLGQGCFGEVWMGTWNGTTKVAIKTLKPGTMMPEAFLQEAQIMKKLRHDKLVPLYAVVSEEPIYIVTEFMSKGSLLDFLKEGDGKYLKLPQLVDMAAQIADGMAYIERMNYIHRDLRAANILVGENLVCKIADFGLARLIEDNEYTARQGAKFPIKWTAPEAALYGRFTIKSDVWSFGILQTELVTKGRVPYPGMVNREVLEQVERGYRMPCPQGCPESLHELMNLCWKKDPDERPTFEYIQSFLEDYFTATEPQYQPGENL
Method in brief: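 Recombinant YES1 run in a Z'-LYTE assay. Compound preincubated with kinase for 1 h before ATP was added to start the reaction. IC50 derived from independent experiments run head-to-head with the comparator.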

[8] = Half life in human at 100 mg, po administered for 8 days by LC-MS/MS analysis; assay type: ADME, organism-based; details: in vivo, time 8 day; method in brief: as §3
[9] = Apparent oral clearance in human at 250 mg, po administered for 8 days by LC-MS/MS analysis; assay type: ADME, organism-based; details: in vivo, time 8 day; method in brief: as §3
[10] = Half life in human at 400 mg, po administered for 8 days by LC-MS/MS analysis; assay type: ADME, organism-based; details: in vivo, time 8 day; method in brief: as §3
[11] = Apparent volume of distribution during terminal phase in human at 400 mg, po administered for 8 days by LC-MS/MS analysis; assay type: ADME, organism-based; details: in vivo, time 8 day, read-out: Vz/F; method in brief: as §3
[12] = Tmax in human at 250 mg, po administered for 8 days by LC-MS/MS analysis; assay type: ADME, organism-based; details: in vivo, time 8 day; method in brief: as §1
[13] = AUC(0 to infinity) in human at 100 mg, po BID administered for 8 days by LC-MS/MS analysis; assay type: ADME, organism-based; details: in vivo, time 8 day; method in brief: as §3
[14] = Cmax in human at 100 mg, po BID administered for 8 days by LC-MS/MS analysis; assay type: ADME, organism-based; details: in vivo, time 8 day; method in brief: as §3
[15] = Apparent oral clearance in human at 100 mg, po administered for 8 days by LC-MS/MS analysis; assay type: ADME, organism-based; details: in vivo, time 8 day; method in brief: as §3
[16] = AUC(0 to 24 hrs) in human at 100 mg, po BID administered for 8 days by LC-MS/MS analysis; assay type: ADME, organism-based; details: in vivo, time 8 day; method in brief: as §3
[17] = Half life in human at 100 mg, po BID administered for 8 days by LC-MS/MS analysis; assay type: ADME, organism-based; details: in vivo, time 8 day; method in brief: as §3
[18] = AUC(0 to 6 hrs) in human at 250 mg, po administered for 8 days by LC-MS/MS analysis; assay type: ADME, organism-based; details: in vivo, time 8 day; method in brief: as §3
[19] = AUC(0 to 12 hrs) in human at 100 mg, po BID administered for 8 days by LC-MS/MS analysis; assay type: ADME, organism-based; details: in vivo, time 8 day; method in brief: as §3
[20] = Apparent volume of distribution during terminal phase in human at 100 mg, po administered for 8 days by LC-MS/MS analysis; assay type: ADME, organism-based; details: in vivo, time 8 day, read-out: Vz/F; method in brief: as §3
[21] = Terminal elimination half life in human at 250 mg, po administered for 8 days by LC-MS/MS analysis; assay type: ADME, organism-based; details: in vivo, time 8 day, read-out: LambdaZ (converted)
[22] = target: Tyrosine-protein kinase Fyn (Homo sapiens, UniProt P06241); test: Inhibition of recombinant FYN (unknown origin) preincubated for 1 hr […] by Z-Lyte assay; method in brief: as §2
Tyrosine-protein kinase Fyn, sequence (P06241 whole entry): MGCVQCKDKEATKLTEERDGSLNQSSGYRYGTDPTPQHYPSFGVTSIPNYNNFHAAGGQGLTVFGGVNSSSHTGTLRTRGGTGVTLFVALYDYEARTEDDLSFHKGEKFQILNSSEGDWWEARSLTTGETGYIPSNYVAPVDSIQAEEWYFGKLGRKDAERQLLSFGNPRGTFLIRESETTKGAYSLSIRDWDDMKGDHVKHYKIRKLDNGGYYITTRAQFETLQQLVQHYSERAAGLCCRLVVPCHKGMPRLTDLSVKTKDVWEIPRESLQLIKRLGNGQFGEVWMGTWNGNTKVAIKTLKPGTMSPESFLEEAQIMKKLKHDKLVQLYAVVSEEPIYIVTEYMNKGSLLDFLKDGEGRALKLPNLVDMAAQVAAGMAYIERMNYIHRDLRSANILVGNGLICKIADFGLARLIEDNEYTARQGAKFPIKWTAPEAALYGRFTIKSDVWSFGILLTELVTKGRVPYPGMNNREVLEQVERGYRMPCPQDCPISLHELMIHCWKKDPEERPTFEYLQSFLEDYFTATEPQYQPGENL

[23] = Apparent oral clearance in human at 400 mg, po administered for 8 days by LC-MS/MS analysis; assay type: ADME, organism-based; details: in vivo, time 8 day; method in brief: as §3
[24] = AUC(0 to infinity) in human at 250 mg, po administered for 8 days by LC-MS/MS analysis; assay type: ADME, organism-based; details: in vivo, time 8 day; method in brief: as §3
[25] = Apparent volume of distribution during terminal phase in human at 175 mg, po administered for 8 days by LC-MS/MS analysis; assay type: ADME, organism-based; details: in vivo, time 8 day, read-out: Vz/F; method in brief: as §3
[26] = Terminal elimination half life in human at 100 mg, po BID administered for 8 days by LC-MS/MS analysis; assay type: ADME, organism-based; details: in vivo, time 8 day, read-out: LambdaZ (converted)
[27] = AUC(0 to 24 hrs) in human at 400 mg, po administered for 8 days by LC-MS/MS analysis; assay type: ADME, organism-based; details: in vivo, time 8 day; method in brief: as §3
[28] = AUC(0 to 12 hrs) in human at 175 mg, po administered for 8 days by LC-MS/MS analysis; assay type: ADME, organism-based; details: in vivo, time 8 day; method in brief: as §3
[29] = Tmax in human at 100 mg, po BID administered for 8 days by LC-MS/MS analysis; assay type: ADME, organism-based; details: in vivo, time 8 day; method in brief: as §1
[30] = Terminal elimination half life in human at 400 mg, po administered for 8 days by LC-MS/MS analysis; assay type: ADME, organism-based; details: in vivo, time 8 day, read-out: LambdaZ (converted)
[31] = Apparent oral clearance in human at 100 mg, po BID administered for 8 days by LC-MS/MS analysis; assay type: ADME, organism-based; details: in vivo, time 8 day; method in brief: as §3

CC#CC(=O)N1CCC[C@H]1c1nc(-c2ccc(C(=O)Nc3ccccn3)cc2)c2c(N)nccn12 [ACALABRUTINIB]
Drug uptake [1]: Dose-Dependent Effect | Tmax [2]: 0.64 h | IC50 [3]: > 1 µM | half-life [4]: 1.02 h | IC50 [5]: > 1 µM | Vd/F [6]: 361 L | IC50 [7]: > 1 µM | half-life [8]: 1.16 h | CL/F [9]: 2170 mL/min | half-life [10]: 1.39 h | Vd/F [11]: 677 L | Tmax [12]: 1.1 h | AUC(0-inf) [13]: 927 ng·h/mL | Cmax [14]: 827 ng/mL | CL/F [15]: 3000 mL/min | AUC at 192 h [16]: 1850 ng·h/mL | half-life [17]: 1.13 h | AUC at 192 h [18]: 1990 ng·h/mL | AUC at 192 h [19]: 926 ng·h/mL | Vd/F [20]: 308 L | k el at 192 h [21]: 0.000206 s⁻¹ | IC50 [22]: > 1 µM | CL/F [23]: 5200 mL/min | AUC(0-inf) [24]: 2310 ng·h/mL | Vd/F [25]: 317 L | k el at 192 h [26]: 0.000188 s⁻¹ | AUC at 192 h [27]: 1870 ng·h/mL | AUC at 192 h [28]: 1160 ng·h/mL | Tmax [29]: 1 h | k el at 192 h [30]: 0.000161 s⁻¹ | CL/F [31]: 2750 mL/min
